pIC50: −log10 of the molar value. Active and inactive are the calls of the source. No cut-off for these calls is given here.
Experiments:
[1] = molecular target: T1, Thromboxane A2 receptor (Homo sapiens, UniProt P21731); assay: Antagonist activity against human thromboxane A2 receptor alpha expressed in QBI-HEK293A cells assessed as reduction in I-BOP-induced inositol monophosphate production incubated for 15 to 60 mins before I-BOP addition by HTRF assay; type: functional, cell-based, HEK293-A
T1 sequence (P21731 whole entry): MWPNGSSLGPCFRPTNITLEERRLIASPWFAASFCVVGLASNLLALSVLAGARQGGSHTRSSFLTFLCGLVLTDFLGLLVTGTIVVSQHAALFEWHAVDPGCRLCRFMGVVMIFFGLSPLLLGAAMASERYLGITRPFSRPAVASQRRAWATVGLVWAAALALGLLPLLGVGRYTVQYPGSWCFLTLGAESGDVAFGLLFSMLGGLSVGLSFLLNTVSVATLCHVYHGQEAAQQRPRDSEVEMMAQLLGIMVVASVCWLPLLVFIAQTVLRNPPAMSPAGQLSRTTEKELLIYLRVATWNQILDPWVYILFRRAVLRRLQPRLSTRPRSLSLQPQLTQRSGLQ
Outline: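 Stably transfected HEK-293 cells expressing human TP receptor α preincubated 15 min with a range of antagonist concentrations, then stimulated with agonist I-BOP at 0.2 nM. IP1 (metabolite of IP3) quantified after a further 1 h as the activation read-out. IC50 from concentration–response curves; mean and SD of one or more assays run in triplicate.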

[2] = molecular target: T2, Thromboxane A2 receptor (Homo sapiens) (UniProt P21731); assay: Reversible antagonist activity against human thromboxane A2 receptor alpha expressed in QBI-HEK293A cells assessed as reduction in I-BOP-induced inositol monophosphate production at 1 uM incubated for 15 to 60 mins before I-BOP addition and measured after 4 consecutive drug washout by HTRF assay; type: functional, cell-based; details: HEK293-A
T2 sequence (whole entry): T1 sequence (P21731 whole entry)
Outline: (§1)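 TP receptor α HEK-293 cells given 1 μM compound for 15 or 60 min, then four consecutive wash cycles, each about 50-fold dilution and separated by 15 min equilibration, before 0.8 nM I-BOP. IP1 then measured. Controls received I-BOP alone or no treatment; ANOVA with Dunnett's test against the […] at each time.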

[3] = molecular target: T2, Thromboxane A2 receptor (Homo sapiens); assay: Antagonist activity against human thromboxane A2 receptor alpha expressed in QBI-HEK293A cells assessed as reduction in I-BOP-induced inositol monophosphate production at 1 uM incubated for 15 to 60 mins before I-BOP addition by HTRF assay; type: functional, cell-based; details: HEK293-A
Outline: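 hTP-expressing HEK-293 cells exposed to 1 μM antagonist for 15 or 60 min, then 0.8 nM I-BOP added without washing. Relative IP1 levels measured. Controls received I-BOP alone or no treatment.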

[4] = molecular target: T2, Thromboxane A2 receptor (Homo sapiens); assay: (§2) Irreversible antagonist activity against human thromboxane A2 receptor alpha expressed in QBI-HEK293A cells assessed as reduction in I-BOP-induced inositol monophosphate production at 1 uM incubated for 15 to 60 mins before I-BOP addition and measured after 6 consecutive drug washout by HTRF assay; type: functional, cell-based; details: HEK293-A
Outline: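 Washout variant: hTP cells preincubated 15 min with compound (1 μM; 10 μM for some), then 6 consecutive wash cycles of ~50-fold dilution each before 0.8 nM I-BOP. Relative IP1 determined. Controls received I-BOP alone or no treatment; ANOVA with Dunnett's test against the +I-BOP condition.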

[5] = molecular target: T2, Thromboxane A2 receptor (Homo sapiens); details: HEK293-A, 1 uM
[6] = molecular target: T2, Thromboxane A2 receptor (Homo sapiens); assay: Irreversible antagonist activity against human thromboxane A2 receptor alpha expressed in QBI-HEK293A cells assessed as reduction in I-BOP-induced inositol monophosphate production at 1 uM incubated for 15 to 60 mins before I-BOP addition and measured after 4 consecutive drug washout by HTRF assay; type: functional, cell-based; details: HEK293-A; outline: as §1
[7] = molecular target: T2, Thromboxane A2 receptor (Homo sapiens); assay: as §2, with “uM at 4 degC” for “uM”; type: functional, cell-based; details: HEK293-A
Outline: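 Six-wash washout protocol (each wash ~50-fold dilution) run at 4 °C to suppress endocytosis and receptor trafficking. Human TP receptor-expressing cells, then I-BOP stimulation and IP1 read-out.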

[8] = molecular target: T3, Prostaglandin E2 receptor EP1 subtype (Homo sapiens) (UniProt P34995); assay: Antagonist activity against human EP1 receptor expressed in QBI-HEK293A cells assessed as reduction in 17-PGE2-induced inositol monophosphate production at 1 uM incubated for 15 to 60 mins before […] addition by HTRF assay; type: functional, cell-based; details: HEK293-A
T3 sequence (whole entry): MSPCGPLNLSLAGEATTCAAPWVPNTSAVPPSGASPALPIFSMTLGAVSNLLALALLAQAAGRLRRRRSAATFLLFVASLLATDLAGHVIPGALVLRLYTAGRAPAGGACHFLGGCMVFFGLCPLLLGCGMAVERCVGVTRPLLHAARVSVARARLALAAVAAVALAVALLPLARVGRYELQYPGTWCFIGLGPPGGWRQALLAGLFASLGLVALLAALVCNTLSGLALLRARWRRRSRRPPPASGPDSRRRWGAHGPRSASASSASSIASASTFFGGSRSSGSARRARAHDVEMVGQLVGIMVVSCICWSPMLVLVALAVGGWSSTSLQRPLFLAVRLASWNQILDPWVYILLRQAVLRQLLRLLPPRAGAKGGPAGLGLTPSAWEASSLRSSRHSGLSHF

[9] = test system: Plasma; assay: Stability in CD1 mouse plasma at 1 uM after 1 hr at 37 degC by UPLC-ESI-MS/MS method; type: ADME, cell-free
Outline: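 Free compound concentration followed during 1 h incubation in plasma.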

[10] = Stability in presence of 10 mM glutathione in pH 7.0 aqueous buffer after 3 hrs; type: physicochemical; details: pH 7, 3 h
Outline: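 Equimolar glutathione and CPD derivative, each at 10 mM, incubated in aqueous buffer at pH 7 for 3 h. Consumption of the starting dione monitored.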

SMILES	pIC50 [1]	inhibition [2]	inhibition [4]	further results
O=C1C(c2ccccc2)=C(O)CC1Cc1cccc(CCNS(=O)(=O)c2ccc(Cl)cc2)c1 (racemic) [listing 1 of 2 here]	7.23			
Cc1ccc2c(c1CCC(=O)O)CC[C@@H](NS(=O)(=O)c1ccc(Cl)cc1)C2 [TERUTROBAN]	7.79			
O=C1C(c2ccccc2)=C(O)CC1Cc1cccc2c1CCC(NS(=O)(=O)c1ccc(Cl)cc1)C2 (centres undefined)	8.41		Active	
O=C(O)Cc1cccc2c1CCC(NS(=O)(=O)c1ccc(Cl)cc1)C2 (centres undefined)	7.97	Active		inhibition [5]: Active; inhibition [3]: Active
O=C1C(Cc2ccccc2)=C(O)CC1Cc1cccc2c1CCC(NS(=O)(=O)c1ccc(Cl)cc1)C2 (centres undefined)	7.53		Active	
O=C1C(c2ccc(F)cc2)=C(O)CC1Cc1cccc2c1CCC(NS(=O)(=O)c1ccc(Cl)cc1)C2 (centres undefined)	8.19		Active	
Cc1cccc(C)c1C1=C(OCC(C)C)CC(Cc2cccc3c2CCC(NS(=O)(=O)c2ccc(Cl)cc2)C3)C1=O (centres undefined)	5.56			
O=C1C(c2ccccc2)=C(O)CC1Cc1cccc(CCNS(=O)(=O)c2ccc(Cl)cc2)c1 (racemic) [listing 2 of 2 here]			Active	
Cc1cccc(C)c1C1C(=O)CCC1=O				Stability [10]: Stable
Cc1cccc(C)c1C1=C(O)CC(Cc2cccc3c2CCCC3)C1=O (centres undefined)	6.05	Active		

Second part, led by results:

pIC50 [1]	inhibition [2]	inhibition [4]	SMILES	further results
7.95	Active		CC1=C(O)CC(Cc2cccc3c2CCC(NS(=O)(=O)c2ccc(Cl)cc2)C3)C1=O (centres undefined)	inhibition [3]: Active
	Active		O=C(O)CCc1cccc(CCNS(=O)(=O)c2ccc(Cl)cc2)c1	
10.28			COc1ccc(C2=C(O)CC(Cc3cccc4c3CCC(NS(=O)(=O)c3ccc(Cl)cc3)C4)C2=O)cc1 (centres undefined)	inhibition [6]: Active; inhibition [3]: Active
10.82		Active	Cc1cccc(C)c1C1=C(O)CC(Cc2cccc3c2CCC(NS(=O)(=O)c2ccc(Cl)cc2)C3)C1=O (centres undefined)	inhibition [6]: Active; inhibition [7]: Active; inhibition [3]: Active; inhibition [8]: inactive; Stability [9]: Stable
		Active	O=C1C(c2ccccc2)=C(O)CC1Cc1cccc(CCNS(=O)(=O)c2ccc(Cl)cc2)c1 (single isomer, unassigned; (+))	
6.05	Active		O=C1C(C2CCCCC2)=C(O)CC1Cc1cccc(CCNS(=O)(=O)c2ccc(Cl)cc2)c1 (centres undefined)	

Reference: ChEMBL document CHEMBL3351871, “Potent, long-acting cyclopentane-1,3-Dione thromboxane (A2)-receptor antagonists” (ACS Med Chem Lett, 2014)
